Screens from PubChem BioAssay.
Redox H2O2 prof = compounds producing H2O2 with reducing agent – biochemical, NIH compound library profiling, artefact control for MLSCN library redox annotation, primary screen | DTT-dependent redox cycling H2O2, phenol red/HRP absorbance; 100% = 100 µM peroxide control, 0% = buffer | activation, % at 10 µM | 0.03% of 200,000 active | AID 878;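 active = activation of at least 50% relative to the plate's high and low controls in the primary single-dose screen; inactive = activation below 50%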;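 also: compound incubated with DTT at 0.8 mM final as the reducing agent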
MPTP block = permeability transition pore inhibition; AID 602449; 1.4% of 360,000 active; inhibition, % at 10 µM; isolated mouse mitochondria, Ca2+ swelling absorbance, 30 min;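 active = inhibition of 50% or more, scaled per plate between neutral and stimulator controls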
T cruzi inh = blocks replication of Trypanosoma cruzi | T. cruzi beta-gal in NIH3T3, luminescence, 90 h | inhibition, % (no concentration beside the values) | 1.4% of 300,000 active | AID 1885;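 active = mean inhibition across valid replicates above about 55%, limit read from the data; inconclusive = mean below that limit but half or more replicates reach it; inactive = mean below it, under half of replicates reach it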;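 also: signal also drops with host cell toxicity which is not excluded here; higher percent means less beta-gal luminescence so fewer parasites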
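Material: NIH/3T3 host cells with β-galactosidase reporter T. cruzi; Input: 5,000 host fibroblasts per well; Medium: DMEM, 2% fetal bovine serum; Compound: 50 nL DMSO compound solution per well; Schedule: 3 h host attachment, then at least 90 h co-culture; Detection: luminescent β-galactosidase signal after 60 min lysis.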
L major viab = Leishmania major promastigote growth inhibition; Leishmania major promastigotes, resazurin fluorescence viability; AID 1063; 9% of 200,000 active; inhibition, % at 10 µM; in the data active = inhibition above about 50%;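 also: promastigotes grown with compound for 44 hours at 28 °C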
Lipid droplet = hepatic lipid droplet formation modulation; 0.4% of 240,000 active; inhibition, % at 6.5 µM; AML12 mouse hepatocytes, oleate lipid droplets, BODIPY imaging;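 active = lipid droplet intensity inhibited by at least 50%, with more than 500 cells counted; inconclusive = wells with under 300 cells, treated as cytotoxic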
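material = mouse AML12 hepatocyte cell line, fixed after treatment | also added = 100 µM oleic acid challenge | doses = compound at 6.5 µM only | schedule = overnight exposure | technique = Image-based BODIPY and DAPI two-channel analysis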
Rh123 counter = membrane potential counter-screen of mitochondrial pore inhibitors; 78% of 5,000 active; isolated mitochondria, Rhodamine 123 fluorescence; inhibition, % at 10 µM; shares compounds with MPTP block; in the data active = inhibition above about 22%
MPTP abs DR = MPTP inhibition, dose response swelling confirmation; isolated mitochondria swelling, absorbance; IC50, µM; AID 651561; 58% of 780 active; shares compounds with MPTP block; in the data active = IC50 below about 20 µM
MPTP cs DR = MPTP inhibitor counter-screen activity, dose response; shares compounds with MPTP block; isolated mitochondria counterscreen, fluorescence read-out; IC50, µM; 49% of 780 active; AID 651564; in the data active = IC50 below about 80 µM
Large screens that a line does not name were inactive (follow-up assays come after a bar, where shown). The full list was thinned out, with hits kept by preference.

CN1CCN(/N=C/c2ccc(Cl)c(Cl)c2)CC1	MPTP block 90, L major viab 97 | Rh123 counter inactive
CC(C)(C)c1ccc(C(=O)c2c[nH]c(C(=O)NCC3CCCO3)c2)cc1 (stereo not drawn)	MPTP block 70 | Rh123 counter inactive | MPTP abs DR inactive | MPTP cs DR 27
NC(=O)NC(CC(=O)NCc1ccc2c(c1)OCO2)c1ccccc1Cl (stereo not drawn)	none (no result: Redox H2O2 prof, L major viab, Lipid droplet)
Cn1c(CCc2nc3ccccc3[nH]2)nnc1SCC#N	none
CCCC(=O)Nc1ccc2c(c1)C(=O)N(C)C[C@@H](OC)[C@H](C)CN(Cc1ccc(-c3ccccn3)cc1)[C@@H](C)CO2	none (no result: Redox H2O2 prof, T cruzi inh, L major viab, Lipid droplet)
O=C(Nc1nc(-c2cccs2)c(C(=O)C(F)(F)F)s1)c1ccccc1	MPTP block 88 | Rh123 counter 98
Cn1nc(OCC(=O)O)cc1C(F)(F)F	none (no result: Redox H2O2 prof, L major viab)
O=C(COC(=O)CNC(=O)c1ccc(Cl)cc1)Nc1cccc(S(=O)(=O)N2CCCC2)c1	none (no result: Redox H2O2 prof, L major viab)
Cc1cc(Nc2cccc(F)c2)nc(-c2ccccc2O)n1	MPTP block 59, T cruzi inh 56 (no result: Lipid droplet) | Rh123 counter 51
CC(C)c1cc(C(=O)Nc2cc(Br)ccc2O)no1	MPTP block 58 | Rh123 counter 62
COC(=O)c1c(NC(=O)c2nc3ccccc3s2)sc2c1CC(C)(C)NC2(C)C	MPTP block 60, L major viab 87 | Rh123 counter inactive | MPTP abs DR inactive | MPTP cs DR inactive
Cc1ccc(C(NC(=O)NC(C)c2ccccc2)C(Cl)(Cl)Cl)cc1F (stereo not drawn)	MPTP block 76 | Rh123 counter 83
COc1ccc(/C=C2\SC(=O)N(CCNC(=O)C3CSC4(C)CCC(=O)N34)C2=O)cc1 (stereo not drawn)	none (no result: Redox H2O2 prof, L major viab, Lipid droplet)
COc1cc(/C=C(\NC(C)=O)C(=O)N2CCCCC2)ccc1OC(C)=O	none (no result: Redox H2O2 prof, L major viab)
Cc1ccc(C)c(NC(=O)NCc2ccccn2)c1	none (no result: Redox H2O2 prof, L major viab)
O=C(NCc1ccco1)c1cc([N+](=O)[O-])ccc1N1CCOCC1	none
CCc1ccc(OCC(O)CN2CCC(CN3C(=O)c4cccc5cccc(c45)C3=O)CC2)cc1 (stereo not drawn)	MPTP block 84, T cruzi inh 56, L major viab 100 | Rh123 counter inactive | MPTP abs DR 4.9 | MPTP cs DR 20
O=C(Cn1nnc(-c2ccccc2)n1)NNC(=O)c1cccc([N+](=O)[O-])c1	none (no result: Redox H2O2 prof, L major viab)
COc1ccc(COC(=O)c2cccc(S(=O)(=O)N3CCN(C(C)=O)CC3)c2)cc1F	MPTP block 56 (no result: Redox H2O2 prof, L major viab, Lipid droplet) | Rh123 counter 45
C/C(=N\N=C(c1ccccc1)c1ccccc1)c1ccco1	MPTP block 93 | Rh123 counter inactive
Cc1cccnc1N(C(=O)Nc1cccc(Cl)c1)C1=NCC(C)(C)S1	MPTP block 52.3 | Rh123 counter 74.7
Cc1nnc(-c2cccc(Br)c2)c2cn(-c3ccccc3)nc12	none
CCN(CC(=O)Nc1ccc2c(c1)OCCO2)S(=O)(=O)c1ccc(F)cc1	none (no result: Redox H2O2 prof, L major viab)
COc1ccc(/C=N/NC(=O)c2[nH]c3ccc(Cl)cc3c2-c2ccccc2)c(C(=O)O)c1OC	none (no result: Redox H2O2 prof, L major viab, Lipid droplet)
Cc1ccc(F)cc1-c1cc(C(=O)NCc2cc(C(F)(F)F)cc(C(F)(F)F)c2)[nH]n1	MPTP block 69 (no result: Redox H2O2 prof, T cruzi inh, L major viab, Lipid droplet) | Rh123 counter 101
Cc1ccc2c(c1)[nH]c1c(N3CCN(Cc4ccccc4)CC3)ncnc12	MPTP block 68, L major viab 97 (no result: Lipid droplet) | Rh123 counter 80
Cc1ccc(CN2CCC(C)(Oc3ccc(Cl)cc3)C2)cc1 (stereo not drawn)	none (no result: Redox H2O2 prof, T cruzi inh, L major viab, Lipid droplet)
CCCN1CCN(CCCNC(=O)c2ccc3c(=O)n(CCc4ccccc4)c(=O)[nH]c3c2)CC1	MPTP block 70 (no result: Redox H2O2 prof, L major viab) | Rh123 counter inactive | MPTP abs DR inactive | MPTP cs DR inactive
CCOC(=O)c1c(S(=O)(=O)Nc2ccc(F)cc2C)c(C)n(C)c1C	none (no result: Redox H2O2 prof, L major viab)
COc1ccc(Cc2nnc(Nc3ccc(Cl)cc3)[nH]c2=O)cc1	MPTP block 84 (no result: Redox H2O2 prof, L major viab) | Rh123 counter 67
Cc1ccc(Oc2cc([N+](=O)[O-])cc3c2C(=O)Nc2ccccc2O3)cc1	MPTP block 56 | Rh123 counter 29
CCOC(=O)c1sc(NC(=O)c2cccc(S(=O)(=O)N(CC)CC)c2)cc1C	MPTP block 51 | Rh123 counter inactive | MPTP abs DR inactive | MPTP cs DR <2.5
Cc1ccc(SCc2nc3ccccc3n2CC(=O)Nc2ccc(Cl)cc2)cc1	MPTP block 87, T cruzi inh inconclusive (no result: Lipid droplet) | Rh123 counter 87
O=C(CC1NCCc2ccccc21)Nc1ccc(Oc2ccccc2)cc1 (stereo not drawn)	MPTP block 92, L major viab 99 (no result: Lipid droplet) | Rh123 counter inactive | MPTP abs DR 4.7 | MPTP cs DR 36
CCOC(=O)c1oc2ccc(S(=O)(=O)Nc3ccc4c(c3)n(C)c(=O)n4C)cc2c1C	none
c1ccc(CN2CCN(c3ncccn3)CC2)cc1	none (no result: Redox H2O2 prof, L major viab)
CN1CCN(S(=O)(=O)c2cccc(C(=O)Nc3nc(-c4ccccc4)cs3)c2)CC1	none
N=c1n(Cc2ccccc2)c2ccccc2n1CC(O)COc1ccc(Cl)cc1Cl (stereo not drawn)	MPTP block 74, L major viab 100 | Rh123 counter inactive
COc1cc(OC)cc(-c2noc([C@@H]3O[C@H](CO)[C@@H](O)[C@H]3O)n2)c1	none (no result: Redox H2O2 prof, T cruzi inh, L major viab, Lipid droplet)
CCCCC(Nc1ncnc2ccccc12)C(=O)O (stereo not drawn)	none
CNCCOc1ccccc1OC(C)C	none
O=C(Nc1ccc(Cl)cc1)NC1CCCCC1	none (no result: Lipid droplet)
CCCc1cc(C(=O)N2CCCC(C(=O)c3cc(C)c(OC)c(C)c3)C2)n(C)n1 (stereo not drawn)	none (no result: Redox H2O2 prof, L major viab)
O=C(c1ccc(S(=O)(=O)N2CCCC2)cc1)N1CCCCC1	none (no result: Redox H2O2 prof, L major viab, Lipid droplet)
CCCC(C)NC(=O)COc1ccc(Sc2ccc(OCC(=O)NC(C)CCC)cc2)cc1 (stereo not drawn)	MPTP block 78 | Rh123 counter 34
COc1ccc(C(C)=NNc2ccc([N+](=O)[O-])cc2S(=O)(=O)Nc2ccccc2C(=O)O)c(OC)c1	MPTP block 86.5 (no result: Redox H2O2 prof, T cruzi inh, L major viab, Lipid droplet) | Rh123 counter 37.6
O=C(Oc1cc(=O)n2ccccc2n1)c1ccccc1	none
Fc1ccc2nc(Nc3nc4c(F)cccc4s3)sc2c1	MPTP block 96 | Rh123 counter 46
O=C(COC(=O)CCCOc1ccccc1)NNC(=O)c1ccc([N+](=O)[O-])cc1	none (no result: Redox H2O2 prof, L major viab)
CN1CCN(CC(=O)N2c3ccccc3C(C)(c3ccccc3)CC2(C)C)CC1 (stereo not drawn)	MPTP block 74 | Rh123 counter inactive | MPTP abs DR inactive | MPTP cs DR inactive
Cc1ccc(OC/C(O)=C(\C#N)c2nc3ccccc3s2)cc1	MPTP block 73 | Rh123 counter 43
CCN(CC)CCCNC(=O)c1cc(-c2ccc(Cl)c(Cl)c2)on1	MPTP block 79, L major viab 99 (no result: Lipid droplet) | Rh123 counter inactive
CC(O)CNCCCOc1ccc(Cl)cc1C(C)(C)C (stereo not drawn)	MPTP block 74.4, L major viab 71.5 | Rh123 counter inactive | MPTP abs DR 4.98 | MPTP cs DR inactive
CC(C)CNC(=O)COc1ccc(Sc2ccc(OCC(=O)NCC(C)C)cc2)cc1	MPTP block 53 | Rh123 counter inactive | MPTP abs DR 5.4 | MPTP cs DR inactive
